Data: ChEMBL document CHEMBL4219260, “Investigation of chemical reactivity of 2-alkoxy-1,4-naphthoquinones and their anticancer activity” (Bioorg Med Chem Lett, 2018)

Experiments:
Type in all cases: functional, cell-based
COLO 205 = experiment: Antiproliferative activity against human COLO205 cells after 72 hrs by CellTiter-Glo assay; details: COLO 205, 72 h
Outline: (§1)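 Cells from ATCC, checked mycoplasma-free by PCR, grown in RPMI with 10% FBS, 1% penicillin/streptomycin and 2 mM L-glutamine. Seeded and incubated 24 h, then exposed to 0.3, 1, 3 and 10 μM for 72 h. Viability was read by CellTiter-Glo relative to 0.1% DMSO vehicle. IC50 came from standard curve analysis, with doxorubicin as positive control. Three independent experiments, each in triplicate.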

T47D = experiment: Antiproliferative activity against human T47D cells after 72 hrs by CellTiter-Glo assay; outline: as §1
K562 = experiment: Antiproliferative activity against human K562 cells after 72 hrs by CellTiter-Glo assay; details: K562, 72 h; outline: as §1

Structure (SMILES)	IC50 (COLO 205) [µM]	IC50 (T47D) [µM]	IC50 (K562) [µM]
O=C1C(O)=CC(=O)c2c(O)cccc21	> 10	> 10	> 10
COC1=CC(=O)c2cccc(O)c2C1=O	> 10	> 10	> 10
COC(=O)COC1=CC(=O)c2ccccc2C1=O	> 10	> 10	> 10
COC1=CC(=O)c2c(OC)cccc2C1=O	> 10	> 10	> 10
O=C1C=C(O)C(=O)c2c(O)cccc21	> 10	> 10	> 10

Next, values leading:

IC50 (COLO 205) [µM]	IC50 (T47D) [µM]	IC50 (K562) [µM]	Structure (SMILES)
0.7	1.7	0.9	NC(=O)COC1=CC(=O)c2c(O)cccc2C1=O
> 10	> 10	> 10	O=C(O)COC1=CC(=O)c2c(O)cccc2C1=O
1.7	1	1.2	CN(C)C(=O)COC1=CC(=O)c2c(O)cccc2C1=O
1.9	2.2	1.3	COC(=O)COC1=CC(=O)c2c(O)cccc2C1=O
2.3	2	1.4	COC1=CC(=O)c2c(O)cccc2C1=O
